Measurements reported in ChEMBL document CHEMBL1153560, “In vitro activities of doripenem and six comparator drugs against 423 aerobic and anaerobic bacterial isolates from infected diabetic foot wounds” (2008).
Values after ≈ are worked out from the molar mass of the structure shown.

Tests used:
Assay type in all cases: functional
Corynebacterium jeikeium [1] = experiment: Antibacterial activity against Corynebacterium jeikeium isolated from patient with diabetic foot infection after 48 hrs by broth microdilution method
Method in brief: (§1)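 Isolates were subcultured on Trypticase soy blood agar. Broth microdilution used cation-adjusted Mueller-Hinton broth with lysed horse blood, in-house trays of twofold drug dilutions stored at −70°C. Colonies from overnight growth gave a final inoculum of about 5 × 10^5 CFU/ml. Trays were read after 18 to 24 h at 37°C, up to 48 h for some strains.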

Staphylococcus aureus = experiment: Antibacterial activity against methicillin-resistant Staphylococcus aureus isolated from patient with diabetic foot infection assessed as percent resistant isolates after 18 to 24 hrs by broth microdilution method
Method in brief: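 Isolates grown on Trypticase soy blood agar, then tested by broth microdilution in unsupplemented cation-adjusted Mueller-Hinton broth. In-house trays held serial twofold drug dilutions and were stored at −70°C. Overnight colonies were suspended to a final inoculum near 5 × 10^5 CFU/ml, and trays read after 18–24 h at 37°C. QC strains: S. aureus ATCC 29213, E. coli ATCC 25922.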

Corynebacterium simulans = experiment: Antibacterial activity against Corynebacterium simulans isolated from patient with diabetic foot infection after 48 hrs by broth microdilution method; method in brief: as §1
Corynebacterium accolens [2] = experiment: Antibacterial activity against Corynebacterium accolens isolated from patient with diabetic foot infection after 48 hrs by broth microdilution method; method in brief: as §1
[3] = test system: Corynebacterium amycolatum; experiment: Antibacterial activity against Corynebacterium amycolatum isolated from patient with diabetic foot infection assessed as percent resistant isolates after 48 hrs by broth microdilution method
Method in brief: (§2)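 Isolates subcultured on Trypticase soy blood agar. Broth microdilution in cation-adjusted Mueller-Hinton broth with lysed horse blood, using in-house twofold dilution trays stored at −70°C. Inoculum from overnight colonies at about 5 × 10^5 CFU/ml final. Read after 18 to 24 h at 37°C, up to 48 h for some Corynebacterium strains.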

Corynebacterium striatum [4] = experiment: Antibacterial activity against Corynebacterium striatum isolated from patient with diabetic foot infection after 48 hrs by broth microdilution method; method in brief: as §1
[5] = test system: Streptococcus dysgalactiae subsp. equisimilis; experiment: Antibacterial activity against Streptococcus dysgalactiae subsp. equisimilis isolated from patient with diabetic foot infection after 18 to 24 hrs by broth microdilution method
Method in brief: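 Streptococcal isolates were subcultured on Trypticase soy blood agar. Broth microdilution used cation-adjusted Mueller-Hinton broth with lysed horse blood, in in-house trays of serial twofold drug dilutions stored at −70°C. Overnight colonies were suspended to a final inoculum of approximately 5 × 10^5 CFU/ml. MIC was read after 18 to 24 h incubation at 37°C.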

[6] = test system: Corynebacterium urealyticum; experiment: Antibacterial activity against Corynebacterium urealyticum isolated from patient with diabetic foot infection assessed as percent resistant isolates after 48 hrs by broth microdilution method; method in brief: as §2
Corynebacterium xerosis = experiment: Antibacterial activity against Corynebacterium xerosis isolated from patient with diabetic foot infection after 48 hrs by broth microdilution method; method in brief: as §1
[7] = test system: Staphylococcus lugdunensis; experiment: Antibacterial activity against Staphylococcus lugdunensis isolated from patient with diabetic foot infection assessed as percent resistant isolates after 18 to 24 hrs by broth microdilution method
Method in brief: (§3)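 Aerobes subcultured on Trypticase soy blood agar, then broth microdilution in cation-adjusted Mueller-Hinton broth. Trays prepared in-house with twofold dilutions and stored at −70°C. Overnight colonies suspended to about 5 × 10^5 CFU/ml final. Read after 18 to 24 h at 37°C. QC strains included S. aureus ATCC 29213 and E. coli ATCC 25922.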

Corynebacterium accolens [8] = experiment: Antibacterial activity against Corynebacterium accolens isolated from patient with diabetic foot infection assessed as percent resistant isolates after 48 hrs by broth microdilution method; method in brief: as §2
Corynebacterium striatum [9] = experiment: Antibacterial activity against Corynebacterium striatum isolated from patient with diabetic foot infection assessed as percent resistant isolates after 48 hrs by broth microdilution method; method in brief: as §2
Corynebacterium jeikeium [10] = experiment: Antibacterial activity against Corynebacterium jeikeium isolated from patient with diabetic foot infection assessed as percent resistant isolates after 48 hrs by broth microdilution method; method in brief: as §2
[11] = test system: Corynebacterium aurimucosum; experiment: Antibacterial activity against Corynebacterium aurimucosum isolated from patient with diabetic foot infection after 48 hrs by broth microdilution method; method in brief: as §1
[12] = test system: Staphylococcus epidermidis; experiment: Antibacterial activity against Staphylococcus epidermidis isolated from patient with diabetic foot infection assessed as percent resistant isolates after 18 to 24 hrs by broth microdilution method; method in brief: as §3
Streptococcus pyogenes = experiment: Antibacterial activity against Streptococcus pyogenes isolated from patient with diabetic foot infection assessed as percent resistant isolates after 18 to 24 hrs by broth microdilution method
Method in brief: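 Isolates subcultured on Trypticase soy blood agar. MICs by broth microdilution in cation-adjusted Mueller-Hinton broth with lysed horse blood, in in-house trays of serial twofold drug dilutions stored at −70°C. Colonies from overnight growth were suspended to a final inoculum of about 5 × 10^5 CFU/ml. Read after 18–24 h at 37°C.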

[13] = test system: Corynebacterium minutissimum; experiment: Antibacterial activity against Corynebacterium minutissimum isolated from patient with diabetic foot infection after 48 hrs by broth microdilution method; method in brief: as §1
[14] = test system: Corynebacterium aurimucosum; experiment: Antibacterial activity against Corynebacterium aurimucosum isolated from patient with diabetic foot infection assessed as percent resistant isolates after 48 hrs by broth microdilution method; method in brief: as §2
Proteus vulgaris = experiment: Antibacterial activity against Proteus vulgaris isolated from patient with diabetic foot infection after 18 to 24 hrs by broth microdilution method
Method in brief: (§4)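 Isolates were subcultured on Trypticase soy blood agar and tested by broth microdilution in cation-adjusted Mueller-Hinton broth. In-house trays of twofold drug dilutions were stored at −70°C. Overnight colonies gave a final inoculum of about 5 × 10^5 CFU/ml. Plates were read after 18 to 24 h at 37°C.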

Pseudomonas aeruginosa [15] = experiment: Antibacterial activity against Pseudomonas aeruginosa isolated from patient with diabetic foot infection after 18 to 24 hrs by broth microdilution method; method in brief: as §4
Klebsiella pneumoniae = experiment: Antibacterial activity against Klebsiella pneumoniae isolated from patient with diabetic foot infection after 18 to 24 hrs by broth microdilution method; method in brief: as §4
Klebsiella aerogenes = experiment: Antibacterial activity against Enterobacter aerogenes isolated from patient with diabetic foot infection after 18 to 24 hrs by broth microdilution method; method in brief: as §4
Proteus mirabilis = experiment: Antibacterial activity against Proteus mirabilis isolated from patient with diabetic foot infection assessed as percent resistant isolates after 18 to 24 hrs by broth microdilution method; method in brief: as §3
Escherichia coli [16] = experiment: Antibacterial activity against Escherichia coli isolated from patient with diabetic foot infection after 18 to 24 hrs by broth microdilution method; method in brief: as §4
Pseudomonas aeruginosa [17] = experiment: Antibacterial activity against Pseudomonas aeruginosa isolated from patient with diabetic foot infection assessed as percent resistant isolates after 18 to 24 hrs by broth microdilution method; method in brief: as §3
Escherichia coli [18] = experiment: Antibacterial activity against Escherichia coli isolated from patient with diabetic foot infection assessed as percent resistant isolates after 18 to 24 hrs by broth microdilution method; method in brief: as §3

| SMILES | MIC50 (Corynebacterium jeikeium [1]) [µg/mL] | MIC90 (Corynebacterium jeikeium [1]) [µg/mL] | Activity (Staphylococcus aureus) [%] | MIC50 (Corynebacterium simulans) [µg/mL] | MIC90 (Corynebacterium simulans) [µg/mL] | MIC50 (Corynebacterium accolens [2]) [µg/mL] | MIC90 (Corynebacterium accolens [2]) [µg/mL] | Activity [3] [%] | MIC50 (Corynebacterium striatum [4]) [µg/mL] | MIC90 (Corynebacterium striatum [4]) [µg/mL] | MIC50 [5] [µg/mL] | MIC90 [5] [µg/mL] | Activity [6] [%] | MIC50 (Corynebacterium xerosis) [µg/mL] | MIC90 (Corynebacterium xerosis) [µg/mL] | Activity [7] [%] | Activity (Corynebacterium accolens [8]) [%] | Activity (Corynebacterium striatum [9]) [%] | Activity (Corynebacterium jeikeium [10]) [%] | MIC50 [11] [µg/mL] | further results |
| --- | --- | --- | --- | --- | --- | --- | --- | --- | --- | --- | --- | --- | --- | --- | --- | --- | --- | --- | --- | --- | --- |
| CCC[C@@H]1C[C@@H](C(=O)N[C@@H]([C@H]2O[C@H](SC)[C@H](O)[C@@H](O)[C@H]2O)[C@H](C)Cl)N(C)C1 [CLINDAMYCIN] | > 64 | > 64 | 39 | 2 (≈ 4.71 µM) | > 64 | 2 (≈ 4.71 µM) | > 64 | 100 | 2 (≈ 4.71 µM) | > 64 | 0.125 (≈ 0.294 µM) | > 64 | 100 | 2 (≈ 4.71 µM) | > 64 | 13 | 78 | 78 | 100 | > 64 | MIC90 [11]: > 64 µg/mL; Activity [12]: 33%; Activity (Streptococcus pyogenes): 13%; MIC50 [13]: > 64 µg/mL; MIC90 [13]: > 64 µg/mL; Activity [14]: 100% |
| C[C@@H](O)[C@H]1C(=O)N2C(C(=O)O)=C(SCCNC=N)C[C@H]12 [IMIPENEM ANHYDROUS] | 0.25 (≈ 0.835 µM) | 32 (≈ 107 µM) | 100 | 0.03 (≈ 0.1 µM) | 0.125 (≈ 0.418 µM) | 0.03 (≈ 0.1 µM) | 0.125 (≈ 0.418 µM) | 7 | 0.03 (≈ 0.1 µM) | 0.125 (≈ 0.418 µM) | ≤ 0.015 | ≤ 0.015 | 30 | 0.03 (≈ 0.1 µM) | 0.125 (≈ 0.418 µM) | 0 | 0 | 0 | 30 | 0.25 (≈ 0.835 µM) | MIC50 (Proteus vulgaris): 0.5 µg/mL (≈ 1.67 µM); MIC90 (Proteus vulgaris): 4 µg/mL (≈ 13.4 µM); MIC50 (Pseudomonas aeruginosa [15]): 2 µg/mL (≈ 6.68 µM); MIC90 (Pseudomonas aeruginosa [15]): 8 µg/mL (≈ 26.7 µM); MIC50 (Klebsiella pneumoniae): 0.25 µg/mL (≈ 0.835 µM); MIC90 (Klebsiella pneumoniae): 1 µg/mL (≈ 3.34 µM); MIC50 (Klebsiella aerogenes): 1 µg/mL (≈ 3.34 µM); MIC90 (Klebsiella aerogenes): 2 µg/mL (≈ 6.68 µM); Activity (Proteus mirabilis): 0%; MIC50 (Escherichia coli [16]): 0.125 µg/mL (≈ 0.418 µM); MIC90 (Escherichia coli [16]): 0.25 µg/mL (≈ 0.835 µM); Activity (Pseudomonas aeruginosa [17]): 13%; MIC90 [11]: 32 µg/mL (≈ 107 µM); Activity [12]: 67%; Activity (Streptococcus pyogenes): 0%; MIC50 [13]: 0.25 µg/mL (≈ 0.835 µM); MIC90 [13]: 32 µg/mL (≈ 107 µM); Activity (Escherichia coli [18]): 0%; Activity [14]: 30% |
| C[C@@H](O)[C@H]1C(=O)N2C(C(=O)O)=C(S[C@@H]3CN[C@H](C(=O)N(C)C)C3)[C@H](C)[C@H]12 [MEROPENEM] | 1 (≈ 2.61 µM) | 16 (≈ 41.7 µM) | 100 | 0.125 (≈ 0.326 µM) | 0.25 (≈ 0.652 µM) | 0.125 (≈ 0.326 µM) | 0.25 (≈ 0.652 µM) | 7 | 0.125 (≈ 0.326 µM) | 0.25 (≈ 0.652 µM) | ≤ 0.015 | ≤ 0.015 | 20 | 0.125 (≈ 0.326 µM) | 0.25 (≈ 0.652 µM) | 0 | 0 | 0 | 20 | 1 (≈ 2.61 µM) | MIC50 (Proteus vulgaris): 0.06 µg/mL (≈ 0.156 µM); MIC90 (Proteus vulgaris): 0.125 µg/mL (≈ 0.326 µM); MIC50 (Pseudomonas aeruginosa [15]): 0.5 µg/mL (≈ 1.3 µM); MIC90 (Pseudomonas aeruginosa [15]): 4 µg/mL (≈ 10.4 µM); MIC50 (Klebsiella pneumoniae): 0.03 µg/mL (≈ 0.0782 µM); MIC90 (Klebsiella pneumoniae): 0.06 µg/mL (≈ 0.156 µM); MIC50 (Klebsiella aerogenes): 0.06 µg/mL (≈ 0.156 µM); MIC90 (Klebsiella aerogenes): 0.5 µg/mL (≈ 1.3 µM); Activity (Proteus mirabilis): 0%; MIC50 (Escherichia coli [16]): 0.03 µg/mL (≈ 0.0782 µM); MIC90 (Escherichia coli [16]): 0.03 µg/mL (≈ 0.0782 µM); Activity (Pseudomonas aeruginosa [17]): 7%; MIC90 [11]: 16 µg/mL (≈ 41.7 µM); Activity [12]: 67%; Activity (Streptococcus pyogenes): 0%; MIC50 [13]: 1 µg/mL (≈ 2.61 µM); MIC90 [13]: 16 µg/mL (≈ 41.7 µM); Activity (Escherichia coli [18]): 0%; Activity [14]: 20% |
